Reference: ChEMBL document CHEMBL4699573, “Design, Synthesis, and Pharmacological Evaluation of Analogues Derived from the PLEV Tetrapeptide as Protein-Protein Interaction Modulators of Voltage-Gated Sodium Channel 1.6” (J Med Chem, 2020)
Activity calls are given as the source filed them. No cut-off for these calls is given here. Residues, ends and D or L forms follow the SMILES beside them. *: point of attachment. Adamantane1carbonyl = O=C(C12CC3CC(CC(C3)C1)C2)*; Pyrrolidide = C1CCN(*)C1; Cbz = O=C(OCc1ccccc1)*; OcHex = C1CCC(O*)CC1; OtBu = CC(C)(C)O*; OAll = C=CCO*; OPr = CCCO*

Key:
[1] = biological target: T1, Fibroblast growth factor 14 (Homo sapiens, UniProt Q92915); assay: Binding affinity to human recombinant FGF14 expressed in Escherichia coli BL21 assessed as dissociation constant by SPR analysis
T1 sequence (Q92915 whole entry): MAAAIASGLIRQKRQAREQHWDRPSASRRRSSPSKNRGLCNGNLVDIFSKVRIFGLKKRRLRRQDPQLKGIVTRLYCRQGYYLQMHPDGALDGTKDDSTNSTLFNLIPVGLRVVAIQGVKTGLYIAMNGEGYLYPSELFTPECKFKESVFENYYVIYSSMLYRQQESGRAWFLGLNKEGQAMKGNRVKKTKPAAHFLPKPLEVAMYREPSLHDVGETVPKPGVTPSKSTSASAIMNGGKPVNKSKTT
How it was run: (§1)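 Biacore T100 runs with FGF14 (17,896 RU) or Nav1.6 C-tail (6,800 RU) amine-coupled on CM5 at pH 5.5. Compounds at 0.195–200 μM in PBS, 0.005% Tween-20, 2% DMSO; 50 μL/min at 25 °C. 120 s association, 150 s dissociation, DMSO calibration, blank subtraction. Rates from a Langmuir 1:1 fit; KD averages the kinetic and steady-state values. At least duplicate experiments.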

HEK293 [2] = assay: (§2) Modulation of recombinant human FGF141b (1 to 252 residues)-recombinant human Nav1.6 C-terminal tail (1763 to 1976 residues) protein-protein interaction expressed in HEK293 cells measured at 2 mins interval for 20 mins by split-luciferase complementation assay relative to control; type: cell-based; conditions: filed as modulator, time min 2-20
How it was run: (§3)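 Double-stable HEK293 line expressing CLuc-FGF14 and CD4-Nav1.6-C-tail-NLuc, kept on G418 and puromycin. Cells seeded for 24 h, then given compound for 1 h in serum-free, phenol red-free DMEM/F12 with a final 0.5% DMSO: 50 μM for screening, 0.25–100 μM over eight concentrations for dose-response; n = 4. D-luciferin added and read every 2 min for 20 min at 37 °C. Peak luminescence expressed as percent of per-plate DMSO mean (n = 32). IC50 from four-parameter nonlinear fit. At least 3 experiments.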

[3] = biological target: T2, Fibroblast growth factor 14 (Homo sapiens) (UniProt Q92915); assay: Binding affinity to human recombinant FGF14 expressed in Escherichia coli BL21 assessed as assessed as induction of protein denaturation by measuring change in melting temperature at 50 uM by fluorescent dye based thermal shift assay; conditions: filed as modulator
T2 sequence (whole entry): T1 sequence (Q92915 whole entry)

HEK293 [4] = assay: as §2, with “cells assessed as relative luminescence value at 50 uM” for “cells”; type: cell-based; conditions: filed as modulator, time min 2-20; how it was run: as §3
[5] = biological target: T2, Fibroblast growth factor 14 (Homo sapiens); assay: Binding affinity to human recombinant FGF14 expressed in Escherichia coli BL21 assessed as association rate constant by SPR analysis; conditions: filed as modulator; how it was run: as §1
HEK293 [6] = assay: Cytotoxicity against HEK293 cells assessed as reduction in cell viability measured after 18 hrs by celltiter-blue assay; conditions: human, hek293, 18 h
[7] = biological target: T3, Sodium channel protein type 8 subunit alpha (Homo sapiens, UniProt Q9UQD0); assay: Binding affinity to human recombinant Nav1.6 C-terminal domain expressed in Escherichia coli BL21 assessed as assessed as induction of protein denaturation by measuring change in melting temperature at 10 uM by fluorescent dye based thermal shift assay; conditions: filed as modulator, dose 50.0 µM
Target sequence in this assay (Q9UQD0 whole entry, looked up, the tested form may be a part): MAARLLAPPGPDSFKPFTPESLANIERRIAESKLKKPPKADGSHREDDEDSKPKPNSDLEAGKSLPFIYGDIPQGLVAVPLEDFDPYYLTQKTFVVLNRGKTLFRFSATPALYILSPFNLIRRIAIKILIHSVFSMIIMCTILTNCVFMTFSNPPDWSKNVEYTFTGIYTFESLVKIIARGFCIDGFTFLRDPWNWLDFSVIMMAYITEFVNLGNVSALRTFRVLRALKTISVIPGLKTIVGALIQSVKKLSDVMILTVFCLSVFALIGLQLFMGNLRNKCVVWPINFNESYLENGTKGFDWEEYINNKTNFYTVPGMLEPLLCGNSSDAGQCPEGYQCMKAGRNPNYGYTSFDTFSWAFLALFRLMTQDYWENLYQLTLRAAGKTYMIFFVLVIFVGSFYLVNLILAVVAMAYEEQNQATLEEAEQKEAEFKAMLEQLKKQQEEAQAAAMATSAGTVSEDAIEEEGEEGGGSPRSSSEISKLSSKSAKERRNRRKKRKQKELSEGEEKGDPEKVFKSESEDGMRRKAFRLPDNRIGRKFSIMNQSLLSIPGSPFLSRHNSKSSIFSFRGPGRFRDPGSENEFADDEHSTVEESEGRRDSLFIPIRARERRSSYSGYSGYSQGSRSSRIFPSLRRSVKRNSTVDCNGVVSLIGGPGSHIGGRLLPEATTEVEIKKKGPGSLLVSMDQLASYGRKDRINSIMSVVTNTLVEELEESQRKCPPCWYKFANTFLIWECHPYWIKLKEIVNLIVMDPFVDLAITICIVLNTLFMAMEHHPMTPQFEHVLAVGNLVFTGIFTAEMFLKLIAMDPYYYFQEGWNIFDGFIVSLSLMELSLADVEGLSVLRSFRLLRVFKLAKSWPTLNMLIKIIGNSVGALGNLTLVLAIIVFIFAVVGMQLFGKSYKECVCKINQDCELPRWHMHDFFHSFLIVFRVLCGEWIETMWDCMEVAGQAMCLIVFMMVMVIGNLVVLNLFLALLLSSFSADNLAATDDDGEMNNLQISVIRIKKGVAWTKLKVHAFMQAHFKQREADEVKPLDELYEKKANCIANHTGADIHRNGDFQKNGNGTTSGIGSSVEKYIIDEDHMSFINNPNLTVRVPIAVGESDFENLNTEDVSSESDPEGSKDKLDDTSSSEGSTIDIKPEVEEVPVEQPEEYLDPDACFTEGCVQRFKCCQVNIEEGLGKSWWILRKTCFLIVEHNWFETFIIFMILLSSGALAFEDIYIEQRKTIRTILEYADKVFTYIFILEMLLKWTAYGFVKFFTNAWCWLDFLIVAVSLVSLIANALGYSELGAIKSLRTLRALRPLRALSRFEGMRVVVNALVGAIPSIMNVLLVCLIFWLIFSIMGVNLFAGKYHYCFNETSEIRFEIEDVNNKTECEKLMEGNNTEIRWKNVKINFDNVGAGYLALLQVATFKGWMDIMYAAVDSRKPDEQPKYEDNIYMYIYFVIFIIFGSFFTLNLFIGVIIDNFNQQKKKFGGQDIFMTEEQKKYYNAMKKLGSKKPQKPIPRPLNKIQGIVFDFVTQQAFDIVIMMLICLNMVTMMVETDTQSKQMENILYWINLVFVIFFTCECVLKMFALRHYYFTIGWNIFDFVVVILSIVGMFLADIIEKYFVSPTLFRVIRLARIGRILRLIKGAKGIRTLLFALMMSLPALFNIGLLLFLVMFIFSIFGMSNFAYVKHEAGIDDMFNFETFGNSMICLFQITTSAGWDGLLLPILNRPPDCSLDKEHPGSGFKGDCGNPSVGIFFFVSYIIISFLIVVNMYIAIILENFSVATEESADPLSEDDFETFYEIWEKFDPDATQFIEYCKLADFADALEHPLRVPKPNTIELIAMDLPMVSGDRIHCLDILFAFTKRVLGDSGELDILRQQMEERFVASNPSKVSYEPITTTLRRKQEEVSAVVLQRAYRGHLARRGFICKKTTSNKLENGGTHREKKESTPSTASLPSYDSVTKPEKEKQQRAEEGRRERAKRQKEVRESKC

[8] = Modulation of recombinant human FGF141b (1 to 252 residues)-recombinant human Nav1.6 C-terminal tail (1763 to 1976 residues) protein-protein interaction expressed in HEK293 cells measured at 2 mins interval for 20 mins by split-luciferase complementation assay; type: cell-based; how it was run: as §3
HEK293 [9] = assay: Inhibition of full-length Photinus pyralis luciferase transfected in HEK293 cells at 25 uM incubated for 1 hrs by split-luciferase complementation assay; type: cell-based
How it was run: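 HEK293 cells transfected with full-length Photinus pyralis luciferase, then treated 1 h with 25 μM compound (n = 4) or 0.5% DMSO (n = 32). Luminescence read after D-luciferin addition, as in the LCA, normalized to per-plate DMSO controls. One-way ANOVA with Dunnett's test.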

[10] = biological target: T2, Fibroblast growth factor 14 (Homo sapiens); assay: Binding affinity to human recombinant FGF14 expressed in Escherichia coli BL21 assessed as dissociation rate constant by SPR analysis; conditions: filed as modulator; how it was run: as §1
[11] = biological target: T3, Sodium channel protein type 8 subunit alpha; assay: Binding affinity to human recombinant Nav1.6 C-terminal domain expressed in Escherichia coli BL21 assessed as dissociation constant by SPR analysis; how it was run: as §1
Target sequence in this assay (Q9UQD0 whole entry, the tested form may be a part): as the sequence (Q9UQD0 whole entry, looked up, the tested form may be a part) above

[12] = biological target: T3, Sodium channel protein type 8 subunit alpha; assay: Binding affinity to human recombinant Nav1.6 C-terminal domain expressed in Escherichia coli BL21 assessed as dissociation rate constant by SPR analysis; conditions: filed as modulator; how it was run: as §1
Target sequence in this assay (Q9UQD0 whole entry, looked up, the tested form may be a part): as above

[13] = biological target: T3, Sodium channel protein type 8 subunit alpha; assay: Binding affinity to human recombinant Nav1.6 C-terminal domain expressed in Escherichia coli BL21 assessed as association rate constant by SPR analysis; conditions: filed as modulator; how it was run: as §1
Target sequence in this assay (Q9UQD0 whole entry, looked up, the tested form may be a part): as above

Compound | Kd [1] | Efficacy (HEK293 [2]) | ΔTm [3] | Activity (HEK293 [4]) | K [5] | Activity (HEK293 [6]) | ΔTm [7] | IC50 [8] | inhibition (HEK293 [9]) | K [10] | Kd [11] | K [12] | K [13]
CC(C)C[C@H](NC(=O)[C@@H]1CCCN1C(=O)OCc1ccccc1)C(=O)N[C@@H](CCC(=O)OC(C)(C)C)C(=O)N[C@H](C(=O)N1CCCC1)C(C)C (Cbz-PLE(OtBu)V-Pyrrolidide) | 189 µM | 96.9% | 3.38 °C | 14% | 4.61 10^2/M/s | Non-Toxic | -0.48 °C | 33.4 µM | inactive | 9.91 10^-4/s |  |  | 
CC(C)C[C@H](NC(=O)[C@@H]1CCCN1C(=O)C12CC3CC(CC(C3)C1)C2)C(=O)N[C@@H](CCC(=O)OC(C)(C)C)C(=O)N[C@H](C(=O)OC(C)(C)C)C(C)C (Adamantane1carbonyl-PLE(OtBu)V-OtBu) | 6.94 µM | 92.1% | -0.89 °C | 33.6% | 1.62 10^3/M/s | Non-Toxic | -0.13 °C | 33.9 µM | inactive | 5.8 10^-3/s | > 200 µM | 7.94 10^-3/s | 8.29 10^5/M/s
CC(C)C[C@H](NC(=O)[C@@H]1CCCN1C(=O)C12CC3CC(CC(C3)C1)C2)C(=O)N[C@@H](CCC(=O)OC(C)(C)C)C(=O)N[C@H](C(=O)OC1CCCCC1)C(C)C (Adamantane1carbonyl-PLE(OtBu)V-OcHex) | 7.02 µM | 69.9% | -2.21 °C | 43.4% | 7.35 10^3/M/s | Non-Toxic | 0.43 °C | 35.3 µM | inactive | 1.39 10^-2/s | > 200 µM | 1.7 10^-4/s | 7.16 10^5/M/s
CCCOC(=O)[C@@H](NC(=O)[C@H](CCC(=O)OC(C)(C)C)NC(=O)[C@H](CC(C)C)NC(=O)[C@@H]1CCCN1C(=O)C12CC3CC(CC(C3)C1)C2)C(C)C (Adamantane1carbonyl-PLE(OtBu)V-OPr) | 11.4 µM | 83.3% |  |  | 2.89 10^2/M/s |  |  | 22.5 µM |  | 2.04 10^-2/s | 90.1 µM | 4.92 10^-2/s | 3.4 10^2/M/s
C=CCOC(=O)[C@@H](NC(=O)[C@H](CCC(=O)OC(C)(C)C)NC(=O)[C@H](CC(C)C)NC(=O)[C@@H]1CCCN1C(=O)C12CC3CC(CC(C3)C1)C2)C(C)C (Adamantane1carbonyl-PLE(OtBu)V-OAll) | 1.31 µM | 95.5% | -4.55 °C | 5% | 1.79 10^4/M/s | Non-Toxic | 0.04 °C | 11.5 µM | inactive | 9.32 10^-3/s | > 200 µM | 2.73 10^-3/s | 6.16 10^6/M/s
